The source of these data is ChEMBL document CHEMBL1140316, “Synthesis and immunosuppressive activity of new artemisinin derivatives. 1. [12(beta or alpha)-Dihydroartemisininoxy]phen(ox)yl aliphatic acids and esters” (J Med Chem, 2005).

For assay [1], the species on record is Mus musculus. As to the kind of experiment: Ratio of concentration that reduced cell viability to inhibitory concentration for ConA-induced T cell proliferation. The assay is classed as functional.
For assay [2], the species on record is Mus musculus. The assay is described as follows: Ratio of concentration that reduced cell viability to inhibitory concentration for LPS-induced B cell proliferation. It counts as functional.
For assay [3], the species on record is Mus musculus. As to the kind of experiment: In vitro concentration of compound required to reduced spleen cell viability to 50% in BALB/c mice. The assay is classed as functional. The essentials:
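Male BALB/c mouse spleen cells (7–9 weeks), erythrocytes lysed with ammonium chloride, 5 × 10^5 cells per well in RPMI 1640/10% FBS with antibiotics. Exposed to a range of compound concentrations for 48 h at 37 °C, 5% CO2. MTT (5 mg/mL stock) added for the final 5 h, then SDS/DMF lysis buffer (pH 7.2) for 6–7 h. Absorbance read at 570 nm; CC50 is the concentration reducing viability to 50%.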

In the next assay the test system is T-cell. As to the kind of experiment: In vitro concentration of compound required to inhibit ConA-induced T cell proliferation to 50% in BALB/c mice. It counts as functional, cell-based. Particulars: Mus musculus. An outline of the steps: (§1)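 Fresh spleen cells from male BALB/c mice (7–9 weeks); 5 × 10^5 cells per well in RPMI 1640 with 10% FBS, penicillin/streptomycin, 37 °C, 5% CO2, 48 h, with test compounds at varied concentrations. Stimulated with 5 µg/mL ConA (T cells) or 10 µg/mL LPS (B cells). Proliferation read as [3H]thymidine uptake over an 8 h pulse (20 kBq/well), scintillation counting. IC50 is the concentration that inhibits proliferation to 50% of control.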

Assay [4] can be described thus: In vitro concentration of compound required to inhibit LPS-induced B cell proliferation to 50% in BALB/c mice. The assay is classed as functional, cell-based. The settings on record: Mus musculus. The essentials:
as §1

Each structure is given as a SMILES string.

The term CC50 denotes the concentration giving 50% cytotoxicity. A high value points to lower toxicity to the cells. In general, IC50 refers to the concentration at which inhibition is half-maximal. Regarding `C[C@H]1[C@@H](Oc2ccc(CC(=O)O)cc2)O[C@@H]2O[C@]3(C)CCC4[C@H](C)CC[C@@H]1[C@]42OO3` (some centres not stated), the Selectivity index in the assay listed under Mus musculus [1] is given as greater than 9; in the assay listed under Mus musculus [2] it was greater than 10. The molecule also came in with a CC50 in the assay filed under Mus musculus [3] greater than 100 µM. The figures for the IC50 (in the assay with T-cell; in assay [4]) were 11.8 µM and 10200 nM, respectively.
The matching figures for `C[C@H]1[C@@H](Oc2cccc(OC(=O)CCC(=O)O)c2)O[C@@H]2O[C@]3(C)CCC4[C@H](C)CC[C@@H]1[C@]42OO3` (some centres not stated): 161, 199, 52.7 µM, 0.327 µM and 265 nM.
For `CCOC(=O)CNC(=O)c1ccc(O[C@H]2O[C@@H]3O[C@]4(C)CC[C@H]5[C@H](C)CC[C@@H]([C@H]2C)[C@@]35OO4)cc1`, the figures for the Selectivity index in the assay filed under Mus musculus [1] and in the assay filed under Mus musculus [2] were 51 and 2421, respectively. Further, in the assay filed under Mus musculus [3], the CC50 was determined as 130 µM. The figures for the IC50 (in the assay on T-cell; in assay [4]) were 2.53 µM and 53.7 nM, respectively.
In the case of `CC(Oc1cccc(OC2O[C@@H]3O[C@]4(C)CC[C@H]5[C@H](C)CC[C@@H]([C@H]2C)[C@@]35OO4)c1)C(=O)O` (some centres not stated), the figures for the Selectivity index in the assay listed under Mus musculus [1] and in the assay filed under Mus musculus [2] were 4 and 47, respectively. In the assay listed under Mus musculus [3], the midpoint of cytotoxicity, the CC50, lay at 35.1 µM. Further, the IC50 was 8.6 µM in the assay with T-cell and 740 nM in assay [4].
For `CCOC(=O)C(C)Oc1ccc(OC2O[C@@H]3OC4(C)CCC5[C@H](C)CC[C@@H]([C@H]2C)[C@]53OO4)cc1` (single isomer, unassigned) the same measures were greater than 385, greater than 118, greater than 100 µM, 0.26 µM and 850 nM.
As for `CC(C(=O)O)c1ccc(O[C@H]2O[C@@H]3OC4(C)CCC5[C@H](C)CC[C@@H]([C@H]2C)[C@]53OO4)cc1` (single isomer, unassigned), the Selectivity index worked out at 17 in the assay listed under Mus musculus [1] and 7 in the assay filed under Mus musculus [2]. The CC50 in the assay filed under Mus musculus [3] amounted to 59.6 µM. Further, the figures for the half-inhibitory concentration (IC50) (in the assay with T-cell; in assay [4]) were 3.6 µM and 8600 nM, respectively.
The matching figures for `CC(Oc1cccc(O[C@@H]2OC3OC4(C)CCC5[C@H](C)CC[C@@H]([C@H]2C)[C@@]35OO4)c1)C(=O)O` (single isomer, unassigned): 1, 5, 5.54 µM, 7.64 µM and 1050 nM.
With `C[C@H]1[C@@H](Oc2ccc(OCC(=O)O)cc2)OC2OC3(C)CCC4[C@H](C)CC[C@@H]1[C@@]24OO3` (single isomer, unassigned), the Selectivity index in the assay listed under Mus musculus [1] was 66; in the assay listed under Mus musculus [2] it was 59. Half-maximal cytotoxicity in the assay listed under Mus musculus [3] (CC50) was put at 354 µM. Besides, the results for the IC50 (with T-cell; in assay [4]) were 5.34 µM and 5980 nM, respectively.
For `COC(=O)Cc1ccc(O[C@H]2O[C@@H]3OC4(C)CCC5[C@H](C)CC[C@@H]([C@H]2C)[C@]53OO4)cc1` (single isomer, unassigned) the same measures were 11, 45, 8 µM, 0.713 µM and 179 nM.
The matching figures for `COc1ccccc1OC(=O)C(C)Oc1cccc(O[C@H]2O[C@@H]3OC4(C)CC[C@H]5[C@H](C)CC[C@@H]([C@H]2C)[C@@]35OO4)c1` (single isomer, unassigned): 1, 5, 2.99 µM, 4.12 µM and 570 nM.
For the molecule `CCOC(=O)C(C)Oc1cccc(OC2OC3OC4(C)CC[C@H]5[C@H](C)CC[C@@H]([C@H]2C)[C@@]35OO4)c1` (single isomer, unassigned), the values for the Selectivity index in the assay filed under Mus musculus [1] and in the assay filed under Mus musculus [2] were 1 and 4, respectively. In addition, it took 1.36 µM to reach half-maximal cytotoxicity in the assay filed under Mus musculus [3] (CC50). Further, the values for the IC50 (in the assay with T-cell; in assay [4]) were 1.73 µM and 350 nM, respectively.
Turning to `CC(Oc1ccc(OC2O[C@@H]3OC4(C)CC[C@H]5[C@H](C)CC[C@@H]([C@H]2C)[C@@]35OO4)cc1)C(=O)O` (single isomer, unassigned), the Selectivity index is on record as greater than 14 in the assay listed under Mus musculus [1] and greater than 116 in the assay listed under Mus musculus [2]. Moreover, the CC50 in the assay filed under Mus musculus [3] is greater than 100 µM. Besides, the figures for the IC50 (in the assay on T-cell; in assay [4]) were 7.27 µM and 860 nM, respectively.
Regarding `C[C@H]1[C@@H](Oc2ccc(OCC(=O)OCCN(C)C)cc2)O[C@@H]2OC3(C)CC[C@H]4[C@H](C)CC[C@@H]1[C@@]24OO3` (single isomer, unassigned), the Selectivity index is 1 in the assay filed under Mus musculus [1] and 42 in the assay listed under Mus musculus [2]. The CC50 in the assay listed under Mus musculus [3] worked out at 2.08 µM. The IC50 with T-cell was found to be 1.96 µM; in assay [4] it was 49.6 nM.
As for `COC(=O)CCc1ccc(O[C@H]2O[C@@H]3OC4(C)CC[C@H]5[C@H](C)CC[C@@H]([C@H]2C)[C@@]35OO4)cc1` (single isomer, unassigned), the Selectivity index in the assay filed under Mus musculus [1] was 302; in the assay listed under Mus musculus [2], 2343. In the assay listed under Mus musculus [3], the CC50 was 41.7 µM. The IC50 in the assay on T-cell is 0.138 µM; in assay [4] it was 17.8 nM.
As for `COc1ccccc1OC(=O)C(C)Oc1ccc(O[C@H]2O[C@@H]3OC4(C)CC[C@H]5[C@H](C)CC[C@@H]([C@H]2C)[C@@]35OO4)cc1` (single isomer, unassigned), the Selectivity index in the assay listed under Mus musculus [1] is reported as 17; in the assay listed under Mus musculus [2], 145. This molecule also showed a cytotoxic concentration (CC50) in the assay filed under Mus musculus [3] of 39.1 µM. Also, the figures for the concentration for half-maximal inhibition (IC50) (in the assay with T-cell; in assay [4]) were 2.33 µM and 270 nM, respectively.
The matching figures for `COC(=O)C(C)c1ccc(O[C@H]2O[C@@H]3OC4(C)CC[C@H]5[C@H](C)CC[C@@H]([C@H]2C)[C@@]35OO4)cc1` (single isomer, unassigned): 477, 8, 6.53 µM, 0.0137 µM and 780 nM.
In the case of `COC(=O)COc1ccc(O[C@H]2OC3OC4(C)CC[C@H]5[C@H](C)CC[C@@H]([C@H]2C)[C@@]35OO4)cc1` (single isomer, unassigned), the Selectivity index was found to be 848 in the assay filed under Mus musculus [1] and 28473 in the assay listed under Mus musculus [2]. This molecule also returned a 50% cytotoxic concentration (CC50) in the assay filed under Mus musculus [3] of 207 µM. The IC50 in the assay on T-cell came to 0.244 µM; in assay [4], 7.27 nM.
For `C[C@H]1[C@@H](Oc2ccc(CCC(=O)O)cc2)O[C@@H]2OC3(C)CC[C@H]4[C@H](C)CC[C@@H]1[C@@]24OO3` (single isomer, unassigned) the same measures were 3, 97, 10.4 µM, 4 µM and 107 nM.
With `CCOC(=O)C(C)Oc1cccc(O[C@H]2O[C@@H]3OC4(C)CC[C@H]5[C@H](C)CC[C@@H]([C@H]2C)[C@@]35OO4)c1` (single isomer, unassigned), the Selectivity index in the assay filed under Mus musculus [1] came out at 1; in the assay filed under Mus musculus [2], 5. The CC50 in the assay filed under Mus musculus [3] amounted to 2.99 µM. Moreover, the IC50 turned out to be 3.59 µM in the assay on T-cell and 560 nM in assay [4].
As to `CO[C@H]1O[C@@H]2O[C@@]3(C)CC[C@H]4[C@H](C)CC[C@@H]([C@H]1C)[C@@]24OO3` [ARTEMETHER], the Selectivity index in the assay filed under Mus musculus [1] came out at 23; in the assay filed under Mus musculus [2], 48. In the assay listed under Mus musculus [3], half-maximal cytotoxicity (CC50) was put at 86 µM. Further, the IC50 stood at 3.82 µM with T-cell and 1780 nM in assay [4].
Turning to `C[C@@H]1CC[C@H]2[C@@H](C)C(=O)O[C@@H]3O[C@@]4(C)CC[C@@H]1[C@]32OO4` [ARTEMISININ], the Selectivity index is given as 6 in the assay listed under Mus musculus [1] and 3 in the assay listed under Mus musculus [2]. The molecule further yielded a CC50 in the assay filed under Mus musculus [3] of 28.3 µM. Also, the IC50 worked out at 4.43 µM in the assay on T-cell and 8960 nM in assay [4].
For `C[C@H]1[C@H](OC(=O)CCC(=O)O)O[C@@H]2O[C@@]3(C)CC[C@H]4[C@H](C)CC[C@@H]1[C@@]24OO3` [ARTESUNATE] the same measures were 7, 33, 32.9 µM, 4.58 µM and 989 nM.
As to `C/C=C/C[C@@H](C)[C@@H](O)[C@H]1C(=O)N[C@@H](CC)C(=O)N(C)CC(=O)N(C)[C@@H](CC(C)C)C(=O)N[C@@H](C(C)C)C(=O)N(C)[C@@H](CC(C)C)C(=O)N[C@@H](C)C(=O)N[C@H](C)C(=O)N(C)[C@@H](CC(C)C)C(=O)N(C)[C@@H](CC(C)C)C(=O)N(C)[C@@H](C(C)C)C(=O)N1C` [CYCLOSPORINE], the Selectivity index amounted to 963 in the assay filed under Mus musculus [1] and 7 in the assay listed under Mus musculus [2].
